Reference: ChEMBL document CHEMBL2163334, “Discovery of highly potent and selective pan-Aurora kinase inhibitors with enhanced in vivo antitumor therapeutic index” (J Med Chem, 2012)
The source made the active and inactive calls. The calls are words filed in the database; no cut-off is given here.

Experiments:
[1] = Clearance in athymic Nu/Nu rat at 30 mg/kg, iv administered using TPPW as vehicle; type: ADME, organism-based; design: dose 30 mg/kg, route intravenous; settings: in vivo
How it was run: (§1)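 Plasma from K3 EDTA blood at 5, 15, 30 min, 1, 2, 4, 6, 24 h; acetonitrile extraction with internal standard, LC-MS/MS on C8 column, 5-95% ACN gradient with 0.05% formic acid.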

[2] = AUC (0 to infinity) in Nu/Nu rat at 10 mg/kg, iv administered using TPPW as vehicle; type: ADME, organism-based; design: time infinity, dose 10 mg/kg, route intravenous; settings: plasma; how it was run: as §1
Rattus norvegicus [3] = test: Toxicity in athymic nude rat bearing human HCT116 cells assessed as adverse effects at 5 to 10 mg/kg, iv administered QD for 4 days per week followed by 3 days off per week for 3 weeks; type: organism-based, HCT-116; design: dose 5-10 mg/kg, route intravenous; settings: in vivo
How it was run: (§2)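 Subcutaneous flank HCT-116 xenografts in nude rats; at Day 1 groups of 10 with mean tumor 301-306 mm³. Tail-vein iv in TPPW (2% Tween-80, 5% propylene glycol, 10% PG-400, 83% water) at 10 mL/kg, weight-adjusted: days 1,3,5,8,10,12,15,17,19 or days 1-4, 8-11, 15-18. Irinotecan control 100 mg/kg ip weekly ×3.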

[4] = Half life in Nu/Nu rat at 30 mg/kg, iv administered using TPPW as vehicle; type: ADME, organism-based; design: dose 30 mg/kg, route intravenous; settings: in vivo; how it was run: as §1
HCT-116 [5] = test: Antitumor activity against human HCT116 cells xenografted in athymic nude rat assessed as tumor growth inhibition at 5 mg/kg, iv administered QD for 4 days per week followed by 3 days off per week for 3 weeks; type: functional, organism-based; design: dose 5 mg/kg; how it was run: as §2
HCT-116 [6] = test: Antitumor activity against human HCT116 cells xenografted in athymic nude rat assessed as tumor growth inhibition at 20 mg/kg, iv administered every other day from day 10 post tumor-injection for 3 weeks relative to vehicle treated control; type: functional; settings: read-out: TGI; how it was run: as §2
[7] = Half life in Nu/Nu rat at 3 mg/kg, iv administered using TPPW as vehicle; type: ADME, organism-based; design: dose 3 mg/kg, route intravenous; settings: in vivo; how it was run: as §1
Aurora kinase A [8] = molecular target: T1, Aurora kinase A (Homo sapiens, UniProt O14965); test: Inhibition of Aurora kinase A autophosphorylation in human HEK293 cells after 2 hrs by phosphor antibody readout assay; type: cell-based
T1 sequence (O14965 whole entry): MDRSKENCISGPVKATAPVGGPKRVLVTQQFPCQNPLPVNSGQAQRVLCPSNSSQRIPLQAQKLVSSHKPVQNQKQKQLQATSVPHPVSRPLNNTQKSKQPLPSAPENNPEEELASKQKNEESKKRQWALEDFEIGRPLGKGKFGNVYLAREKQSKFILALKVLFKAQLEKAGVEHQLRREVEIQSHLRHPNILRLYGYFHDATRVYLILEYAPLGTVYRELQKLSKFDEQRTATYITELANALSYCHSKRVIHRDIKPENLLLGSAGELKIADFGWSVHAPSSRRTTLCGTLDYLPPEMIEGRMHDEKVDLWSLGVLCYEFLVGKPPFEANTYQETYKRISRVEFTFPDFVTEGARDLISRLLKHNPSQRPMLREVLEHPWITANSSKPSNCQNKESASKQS

[9] = Half life in Sprague-Dawley rat at 1 mg/kg, iv administered using PEG400/water as vehicle; type: ADME, organism-based; design: dose 1 mg/kg, route intravenous; settings: in vivo
How it was run: (§3)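 SD rats fasted overnight, given 1 mg/kg iv in PEG400/water (3:1, v/v); three per arm. Blood into K3 EDTA at 5, 15, 30 min, 1, 2, 4, 6, 24 h, spun at 4 °C; plasma extracted with six volumes acetonitrile plus internal standard and quantified by LC-MS/MS (C8 column, formic acid/ACN gradient).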

Aurora kinase B [10] = molecular target: T2, Aurora kinase B (Homo sapiens, UniProt Q96GD4); test: Inhibition of Aurora kinase B in human HCT116 cells assessed as induction of 8N polyploidy; type: cell-based; settings: HCT-116
T2 sequence (Q96GD4 whole entry): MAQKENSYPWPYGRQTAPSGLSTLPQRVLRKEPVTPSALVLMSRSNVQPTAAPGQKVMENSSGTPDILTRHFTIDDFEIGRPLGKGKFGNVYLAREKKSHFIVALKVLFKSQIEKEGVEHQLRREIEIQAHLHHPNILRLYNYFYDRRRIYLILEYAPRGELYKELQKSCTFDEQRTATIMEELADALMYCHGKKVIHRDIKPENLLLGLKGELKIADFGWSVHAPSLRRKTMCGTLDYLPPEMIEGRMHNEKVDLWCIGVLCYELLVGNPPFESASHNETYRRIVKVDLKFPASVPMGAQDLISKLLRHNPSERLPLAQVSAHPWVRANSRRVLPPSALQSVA

HCT-116 [11] = test: Antitumor activity against human HCT116 cells xenografted in athymic nude rat assessed as tumor stasis at 10 to 20 mg/kg, iv administered every other day from day 10 post tumor-injection for 3 weeks measured upto 40 days; type: functional, organism-based
How it was run: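 HCT-116 flank xenografts in nude rats, groups of 10 at mean 301-306 mm³; iv tail-vein dosing in TPPW at 10 mL/kg on days 1,3,5,8,10,12,15,17,19; tumors followed after dosing stopped, study ending day 42 or day 60.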

Aurora kinase C = molecular target: T3, Aurora kinase C (Homo sapiens, UniProt Q9UQB9); test: Binding affinity to Aurora kinase C
T3 sequence (Q9UQB9 whole entry): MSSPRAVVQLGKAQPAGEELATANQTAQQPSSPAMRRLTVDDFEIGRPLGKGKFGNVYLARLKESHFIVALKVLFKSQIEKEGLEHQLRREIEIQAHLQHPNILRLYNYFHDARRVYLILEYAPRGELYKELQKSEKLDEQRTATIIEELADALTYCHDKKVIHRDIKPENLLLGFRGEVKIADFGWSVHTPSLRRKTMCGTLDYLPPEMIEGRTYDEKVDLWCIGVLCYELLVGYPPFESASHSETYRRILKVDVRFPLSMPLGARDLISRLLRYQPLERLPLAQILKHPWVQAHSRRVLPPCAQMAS

HCT-116 [12] = test: Antitumor activity against human HCT116 cells xenografted in athymic nude rat assessed as tumor growth inhibition at 10 mg/kg, iv administered QD for 4 days per week followed by 3 days off per week for 3 weeks; type: functional, organism-based; design: dose 10 mg/kg; how it was run: as §2
Rattus norvegicus [13] = test: Toxicity in athymic nude rat bearing human HCT116 cells assessed body weight loss up to 20 mg/kg, iv administered every other day from day 10 post tumor-injection for 3 weeks; type: organism-based, HCT-116; design: dose 20 mg/kg, route intravenous; settings: in vivo, 504 h; how it was run: as §2
Aurora kinase B [14] = molecular target: T2, Aurora kinase B; test: Binding affinity to Aurora kinase B catalytic domain by competition binding assay
[15] = Volume of distribution in Nu/Nu rat at 3 mg/kg, iv administered using TPPW as vehicle; type: ADME, organism-based; design: dose 3 mg/kg, route intravenous; settings: in vivo; how it was run: as §1
[16] = Clearance in Sprague-Dawley rat at 1 mg/kg, iv administered using PEG400/water as vehicle; type: ADME, organism-based; design: dose 1 mg/kg, route intravenous; settings: in vivo; how it was run: as §3
HCT-116 [17] = test: Antitumor activity against human HCT116 cells xenografted in athymic nude rat assessed as tumor growth inhibition at 10 mg/kg, iv administered every other day from day 10 post tumor-injection for 3 weeks relative to vehicle treated control; type: functional; settings: read-out: TGI; how it was run: as §2
[18] = Volume of distribution in Sprague-Dawley rat at 1 mg/kg, iv administered using PEG400/water as vehicle; type: ADME, organism-based; design: dose 1 mg/kg, route intravenous; settings: in vivo; how it was run: as §3
Aurora kinase B [19] = molecular target: T2, Aurora kinase B; test: Inhibition of Aurora kinase B-mediated histone H3 Ser10 phosphorylation in human HCT116 cells after 2 hrs by sandwich ELISA; type: cell-based, HCT-116
How it was run: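 HCT-116 cells seeded 4 × 10⁴/well, 4-6 h at 37 °C, then arrested overnight (16-18 h) with nocodazole at 66 ng/mL final. Treated 2 h with nine-point 3-fold dilutions in DMSO; lysed with phosphatase inhibitor, phospho-H3 (Ser10) sandwich ELISA read at 450 nm. IC50 = 50% inhibition of phosphorylation; duplicate runs averaged.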

[20] = Protein binding in plasma; type: ADME, cell-free; settings: read-out: PPB
[21] = Volume of distribution in Nu/Nu rat at 10 mg/kg, iv administered using TPPW as vehicle; type: ADME, organism-based; design: dose 10 mg/kg, route intravenous; settings: in vivo; how it was run: as §1
[22] = Clearance in athymic Nu/Nu rat at 10 mg/kg, iv administered using TPPW as vehicle; type: ADME, organism-based; design: dose 10 mg/kg, route intravenous; settings: in vivo; how it was run: as §1
Aurora kinase A [23] = molecular target: T1, Aurora kinase A; test: Binding affinity to Aurora kinase A catalytic domain by competition binding assay
[24] = AUC (0 to infinity) in Nu/Nu rat at 30 mg/kg, iv administered using TPPW as vehicle; type: ADME, organism-based; design: time infinity, dose 30 mg/kg, route intravenous; settings: plasma; how it was run: as §1
[25] = Volume of distribution in Nu/Nu rat at 30 mg/kg, iv administered using TPPW as vehicle; type: ADME, organism-based; design: dose 30 mg/kg, route intravenous; settings: in vivo; how it was run: as §1
[26] = Half life in Nu/Nu rat at 10 mg/kg, iv administered using TPPW as vehicle; type: ADME, organism-based; design: dose 10 mg/kg, route intravenous; settings: in vivo; how it was run: as §1
HCT-116 [27] = test: Antiproliferative activity against human HCT116 cells after 72 hrs by BrdU-based ELISA; type: functional, cell-based; settings: HCT-116, 72 h
How it was run: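 HCT-116 cells in McCoy's 5A with 10% FBS and pen/strep, seeded 800 cells/well, left overnight at 37 °C, 5% CO2. Nine-point 3-fold serial dilutions in DMSO added for 72 h; BrdU colorimetric ELISA read at 450 and 690 nm. IC50 is the concentration halving proliferation; duplicate runs averaged.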

[28] = AUC (0 to infinity) in Nu/Nu rat at 3 mg/kg, iv administered using TPPW as vehicle; type: ADME, organism-based; design: time infinity, dose 3 mg/kg, route intravenous; settings: plasma; how it was run: as §1
[29] = Clearance in athymic Nu/Nu rat at 3 mg/kg, iv administered using TPPW as vehicle; type: ADME, organism-based; design: dose 3 mg/kg, route intravenous; settings: in vivo; how it was run: as §1
Rattus norvegicus [30] = test: Toxicity in athymic nude rat bearing human HCT116 cells assessed body weight loss at 40 mg/kg, iv administered every other day from day 10 post tumor-injection for 3 weeks; type: organism-based, HCT-116; design: dose 40 mg/kg, route intravenous; settings: in vivo, 504 h; how it was run: as §2
[31] = AUC (0 to infinity) in Sprague-Dawley rat at 1 mg/kg, iv administered using PEG400/water as vehicle; type: ADME, organism-based; design: time infinity, dose 1 mg/kg, route intravenous; settings: plasma; how it was run: as §3

Cc1cc(Nc2nc(Sc3ccc(NC(=O)CN4CC[C@@H](C(=O)NC5CCCC5)C4)cc3)nn3cccc23)n[nH]1
clearance [1]: 14.7 mL/min/kg
AUC(0-inf) [2]: 14.6 µM·h
Activity (Rattus norvegicus [3]): Non-toxic
half-life [4]: 3.4 h
TGI (HCT-116 [5]): Active
inhibition in vivo at 20 mg/kg (HCT-116 [6]): 82%
half-life [7]: 1.5 h
IC50 (Aurora kinase A [8]): 2 nM
half-life [9]: 9.4 h
inhibition (Aurora kinase B [10]): Dose-dependent effect
Activity (HCT-116 [11]): Active
Kd (Aurora kinase C): < 10 nM
TGI (HCT-116 [12]): Active
Activity (Rattus norvegicus [13]): Non-toxic
Kd (Aurora kinase B [14]): 1.9 nM
Vd [15]: 1 L/kg
clearance [16]: 16.9 mL/min/kg
inhibition in vivo at 10 mg/kg (HCT-116 [17]): 77%
Vd [18]: 3.49 L/kg
IC50 (Aurora kinase B [19]): 3 nM
fraction unbound [20]: 0.01
Vd [21]: 1.1 L/kg
clearance [22]: 20.7 mL/min/kg
Kd (Aurora kinase A [23]): 9.3 nM
AUC(0-inf) [24]: 62.5 µM·h
Vd [25]: 0.84 L/kg
half-life [26]: 3.8 h
IC50 (HCT-116 [27]): 2.3 nM
AUC(0-inf) [28]: 3.2 µM·h
clearance [29]: 27.9 mL/min/kg
Activity (Rattus norvegicus [30]): > 10%
AUC(0-inf) [31]: 1.8 µM·h
